Reference: publication PMC2729689 (Hypertension, 2009)
“Also recorded” adds a separate entry of the source. Where no end group is shown, it is not given here.

What was measured:
[1] = system: anesthetized rats (male Sprague Dawley); test: Urinary sodium excretion; format: in vivo, rat
[2] = molecular target: GC-C (GC-C-expressing T84 cell line) (Homo sapiens, UniProt P25092); test: T84 cell-based cyclic GMP bioassay
In short: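 Test peptide diluted into bioassay medium (1 mM IBMX, 137 mM NaCl, 5.4 mM KCl, 1.3 mM CaCl2, 1.0 mM MgSO4, 4.2 mM NaHCO3, phosphates, phenol red, 10 mM HEPES), pH readjusted to 7.0 if required, then applied to T84 cells for 30 min. Cells lysed; cyclic GMP measured by radioimmunoassay. Concentration-response data fitted with the log(agonist) vs response equation.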

[3] = system: chymotrypsin-like activity in the kidney; settings: cited from earlier work
[4] = rat, mouse, and opossum forms; 37° C and neutral pH; cited from earlier work
[5] = system: kidney; settings: cited from earlier work
[6] = system: GC-C knockout mouse intestine; settings: cited from earlier work
[7] = system: GC-C knockout mouse kidneys; settings: cited from earlier work

Sequence of GC-C (GC-C-expressing T84 cell line) (P25092 24-1073): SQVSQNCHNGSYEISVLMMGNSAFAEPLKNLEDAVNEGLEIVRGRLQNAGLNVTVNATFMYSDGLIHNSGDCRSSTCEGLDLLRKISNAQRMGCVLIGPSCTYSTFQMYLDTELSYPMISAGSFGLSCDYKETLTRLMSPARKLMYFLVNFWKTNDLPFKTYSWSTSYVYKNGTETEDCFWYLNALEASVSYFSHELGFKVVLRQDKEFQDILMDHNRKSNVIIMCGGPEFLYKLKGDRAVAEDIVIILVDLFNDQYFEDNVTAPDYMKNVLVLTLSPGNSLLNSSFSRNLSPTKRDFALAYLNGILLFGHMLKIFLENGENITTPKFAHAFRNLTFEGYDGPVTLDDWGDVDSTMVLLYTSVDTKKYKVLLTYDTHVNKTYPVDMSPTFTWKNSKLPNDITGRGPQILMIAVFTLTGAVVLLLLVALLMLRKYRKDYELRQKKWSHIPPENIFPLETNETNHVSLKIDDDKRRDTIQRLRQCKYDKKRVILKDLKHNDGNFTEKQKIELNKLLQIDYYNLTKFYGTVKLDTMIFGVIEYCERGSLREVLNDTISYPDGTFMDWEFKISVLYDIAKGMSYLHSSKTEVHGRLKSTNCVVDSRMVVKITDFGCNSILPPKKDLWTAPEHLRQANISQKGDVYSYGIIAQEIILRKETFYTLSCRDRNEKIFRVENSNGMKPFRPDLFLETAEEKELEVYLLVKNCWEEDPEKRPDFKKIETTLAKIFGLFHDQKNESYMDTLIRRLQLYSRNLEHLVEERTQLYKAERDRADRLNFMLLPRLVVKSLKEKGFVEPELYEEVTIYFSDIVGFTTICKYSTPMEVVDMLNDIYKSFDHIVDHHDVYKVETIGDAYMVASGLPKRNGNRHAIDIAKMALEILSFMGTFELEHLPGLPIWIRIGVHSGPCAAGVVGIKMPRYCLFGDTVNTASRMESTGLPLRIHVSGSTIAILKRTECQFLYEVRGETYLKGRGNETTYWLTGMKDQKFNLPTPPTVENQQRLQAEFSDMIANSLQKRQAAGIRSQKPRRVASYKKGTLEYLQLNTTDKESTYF

Substance: CCELCCNPACTGCY (also: bicyclic or more (positions not given here)) [ST-core]
- natriuretic effect compared with huUgnA ([1]; iv infusion, cumulative 3 hour, Figure 6b, words): the maximal natriuresis elicited by ST-core was slightly less and the response was shifted to the right; also recorded: right-shifted, but otherwise quite similar to those evoked by huUgnA
- pharmacological profile of the renal responses (rank order) ([1]; rat, in vivo): huUgnB ≥ huUgnA ≈ ST core, with physiological antagonism by huUgnA at high concentration
- EC50 for cyclic GMP stimulation relative to huUgnA (fold lower) ([2]; T84 cells, no reference or data printed): about 10 fold
- pharmacological profile of GC-C-mediated responses (rank order) ([2]; described as well-established): ST core > huUgnA >> huUgnB, with all three peptides acting as pure agonists

Substance: guanylin (PGTCEICAYAACTGC; ends and bridges not checked; cysteine pairing not given here; UniProt Q02747 101-115, looked up) [Gn]
- susceptibility to proteolytic digestion ([3]; chymotrypsin-like activity in the kidney): susceptible to proteolytic digestion
- detectability in urine [3]: undetectable in urine
- rate of interconversion of the two conformations [4]: 1–2 cycles per sec
- kaliuretic activity, Gn versus Ugn ([5]; words): more kaliuretic than Ugn

Substance: rat Ugn: rat form of uroguanylin; A and B forms interconvert rapidly (TDECELCINVACTGC; not fully specified (bridges); ends and bridges not checked; UniProt P70668 92-106, looked up)
- secretory response from the intestine [6]: only small, residual secretory responses
- natriuretic response from the kidneys [7]: apparently full natriuretic responses

Substance: uroguanylin (NDDCELCVNVACTGCL; ends and bridges not checked; cysteine pairing not given here; UniProt Q16661 97-112, looked up) [Ugn]
- rate of interconversion of the two conformations [4]: 1–2 cycles per sec
- natriuretic, kaliuretic, diuretic effect ([5]; every preparation that has been examined): natriuretic, kaliuretic, and diuretic in every preparation that has been examined
- natriuretic potency, Ugn versus Gn ([5]; words): a more potent natriuretic factor than Gn
